Test results as given in article PMC4618649 (Pharmacology Research & Perspectives, 2015).
Read-outs that look alike come from different tables or passages of the source.

What was measured:
[1] = ref Mantlo and Escribano [2014]; Cannady 2013; cited from earlier work
[2] = Substrate depletion in human liver microsomes; format: in vitro ADME; settings: both, human, human liver microsomes
[3] = system: Human liver microsomes (HLMs); assay: Substrate depletion in human liver microsomes; format: in vitro ADME; settings: largest k calculated, used to approximate first-order conditions; HLMs 0.25 mg/mL
[4] = patients with dyslipidemia, alone or with statins; ref Nicholls et al. [2011]; cited from earlier work
[5] = Phase 1 disposition study: metabolite radioprofiling in plasma and feces; format: in vivo, human; settings: for Percent dose mean excreted in feces: single oral 100 mg 14C-evacetrapib
Outline: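 Samples came from five healthy males after a single oral 100 mg dose (~100 μCi 14C). Plasma, feces and urine were extracted, dried and reconstituted in DMSO/acetonitrile/10 mmol/L ammonium acetate (1:3:3). Metabolites were separated by HPLC, and fractions were counted to build radiochromatograms. Structures were identified by LC/MS and LC/MS/MS (ion trap, plus Orbitrap accurate mass) in positive ion mode.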

[6] = ref Mantlo and Escribano [2014]; Cannady 2013; cited from earlier work; remark: listed apart in the source
CYP3A (rCYP3A4) = CYP3A (rCYP3A4) (Homo sapiens, UniProt P08684); assay: Substrate depletion by human recombinant CYP3A4; format: in vitro ADME
CYP3A (rCYP3A4), sequence (P08684 whole entry): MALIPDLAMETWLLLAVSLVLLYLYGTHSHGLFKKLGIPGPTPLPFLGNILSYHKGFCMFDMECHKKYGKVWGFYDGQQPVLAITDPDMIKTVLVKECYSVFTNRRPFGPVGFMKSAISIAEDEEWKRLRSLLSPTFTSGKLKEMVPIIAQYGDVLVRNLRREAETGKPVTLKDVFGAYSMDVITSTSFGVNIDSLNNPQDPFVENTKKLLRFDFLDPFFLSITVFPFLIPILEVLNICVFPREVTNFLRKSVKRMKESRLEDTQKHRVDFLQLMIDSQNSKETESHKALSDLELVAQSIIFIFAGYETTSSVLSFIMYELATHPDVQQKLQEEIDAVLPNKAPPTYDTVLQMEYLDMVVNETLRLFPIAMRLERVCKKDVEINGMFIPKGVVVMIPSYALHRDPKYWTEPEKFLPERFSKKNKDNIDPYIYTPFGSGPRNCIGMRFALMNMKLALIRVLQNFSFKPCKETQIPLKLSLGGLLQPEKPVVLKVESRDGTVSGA
Outline: (§1)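 Human recombinant CYPs were insect-cell microsomes, with CYPb5 co-expressed if available, plus a no-CYP membrane control. Test compound (30 or 300 nmol/L) was incubated with matrix (0.25 mg/mL) and buffer. NADPH (1 mmol/L) started the reaction, and acetonitrile with internal standard stopped it after 5 or 30 min. CLint came from −kdep and the amount of rCYP, scaled to HLM by relative activity factor.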

[7] = Phase 1 disposition study: excretion and mass balance; format: in vivo, human
Outline: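 Five healthy males received a single oral 100 mg dose containing ~100 μCi 14C-label. Urine and feces were collected to 216 h, and expired air at selected times to 48 h for 14CO2. Radioactivity was counted by liquid scintillation, either directly (urine, expired air) or after combustion (feces). Cumulative fraction of dose was summed over collection periods.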

[8] = Phase 1 DDI study with ketoconazole in healthy subjects; format: in vivo, human; settings: for Ratio of geometric LS means, AUC(0–∞), evacetrapib + ketoconazole versus evacetrapib (90% CI) / Ratio of geometric LS means, Cmax, evacetrapib + ketoconazole versus evacetrapib (90% CI): 100 mg evacetrapib, 400 mg ketoconazole daily; for CL/F: geometric mean (% CV)
Outline: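 Twelve fasted healthy adults of both sexes (18–65 y, BMI 18–32 kg/m2) took part in a fixed-sequence study. Period 1 was a single oral 100 mg of test compound, sampled predose to 168 h. After a ≥14-day washout, Period 2 was ketoconazole 400 mg daily for 14 days with 100 mg test compound on Day 5, sampled for 240 h. Plasma LC/MS/MS range was 1–1000 ng/mL. Analysis was noncompartmental, with log ANOVA (treatment fixed, subject random) and 90% CIs; tmax was compared by Wilcoxon test. Adverse events were recorded.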

[9] = format: in vivo, human; settings: for % AUC(tlast–∞): geometric mean (range)
Outline: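 Five healthy males received a single oral 100 mg dose containing ~100 μCi 14C-label, with blood sampled to 192 h. Plasma parent was measured by LC/MS/MS (range 1–1000 ng/mL). Total radioactivity was counted by liquid scintillation, directly in plasma and after combustion for whole blood. Parameters were derived noncompartmentally. Adverse events were recorded.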

rCYP2C8 = biological target: T1, rCYP2C8 (Homo sapiens, UniProt P10632); assay: Substrate depletion by human recombinant CYP2C8; format: in vitro ADME; settings: rCYP2C8
T1 sequence (P10632 1-490): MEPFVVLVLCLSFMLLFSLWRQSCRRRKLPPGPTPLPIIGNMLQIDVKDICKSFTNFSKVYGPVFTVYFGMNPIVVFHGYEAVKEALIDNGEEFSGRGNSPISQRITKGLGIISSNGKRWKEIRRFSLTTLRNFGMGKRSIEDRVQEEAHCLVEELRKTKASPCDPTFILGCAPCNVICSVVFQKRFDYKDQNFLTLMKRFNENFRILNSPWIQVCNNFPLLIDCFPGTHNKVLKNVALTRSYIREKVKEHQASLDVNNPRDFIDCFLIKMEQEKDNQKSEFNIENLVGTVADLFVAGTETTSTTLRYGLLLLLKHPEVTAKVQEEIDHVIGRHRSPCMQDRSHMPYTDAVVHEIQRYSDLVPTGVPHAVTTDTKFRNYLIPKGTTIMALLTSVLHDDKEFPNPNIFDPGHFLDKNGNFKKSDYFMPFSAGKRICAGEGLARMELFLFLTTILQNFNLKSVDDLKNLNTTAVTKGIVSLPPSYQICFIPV
Outline: as §1

CYP2C8 (rCYP2C8) = biological target: T2, CYP2C8 (rCYP2C8) (Homo sapiens, UniProt P10632); assay: Substrate depletion by human recombinant CYP2C8; format: in vitro ADME; settings: human, recombinant CYP2C8 Supersomes (insect cell microsomes)
T2 sequence (P10632 1-490): T1 sequence (P10632 1-490)
Outline: as §1

[10] = Phase 1 DDI study with gemfibrozil in healthy subjects; format: in vivo, human; settings: for Ratio of geometric LS means, AUC(0–τ), evacetrapib + gemfibrozil versus evacetrapib (90% CI) / Ratio of geometric LS means, Cmax, evacetrapib + gemfibrozil versus evacetrapib (90% CI): 130 mg QD, 600 mg gemfibrozil BID
[11] = both, human, plasma, oral, 100 mg
[12] = both, human, plasma, oral, 400 mg
[13] = male, human, plasma, oral, 100 mg
[14] = both, human, plasma, oral, 130 mg

Cc1cc(C)c2c(c1)[C@@H](N(Cc1cc(C(F)(F)F)cc(C(F)(F)F)c1)c1nnn(C)n1)CCCN2C[C@H]1CC[C@H](C(=O)O)CC1 [evacetrapib]
protein binding [1]: high
microsomal CLint [2]: 138 µL/min/mg
substrate depletion rate constant k in HLMs [3]: 0.0345 min⁻¹
HDL-C levels [4]: increased
LDL-C levels [4]: decreased
changes in blood pressure, aldosterone, cortisol, or electrolytes [4]: without producing substantial changes
radioactive peaks in plasma ([5]; 24-h plasma samples, detected in only 3 subjects): only quantifiable radioactive peak
dose eliminated via CYP-mediated (oxidative) metabolism ([5]; from fecal metabolites): Approximately 70%
Dose eliminated in the select feces through 192 h postdose ([5]; percent dose mean): 89.86%
Percent dose mean excreted in feces [5]: 17 % of the dose
Percent dose mean excreted in feces ([5]; listed as Evacetrapib): 16.80 % of the dose
fraction of evacetrapib eliminated by CYPs ([5]; used in the static model): ~1 For determinations of fm, CYP3A4-mediated metabolism was considered to represent total CPY3A-mediated metabolism AUCi/AUC = 1/(1-fmCYP3A × fraction of evacetrapib eliminated by CYPs) where the fraction of evacetrapib eliminated by CYPs is approximately 0.7.
drug solubility [6]: poor
microsomal CLint (CYP3A (rCYP3A4); human, recombinant CYP3A4 Supersomes (insect cell microsomes)): 186 µL/min/mg
CLint (CYP3A (rCYP3A4); rCYP3A4 representing CYP3A): 4.257 μL × min^−1 × pmol CYP^−1
−kdep (CYP3A (rCYP3A4); rCYP3A4 representing CYP3A): 0.002608 s⁻¹
dose excreted in feces ([7]; mean (±SD), up to 216 h): 93.1 % of the dose
dose excreted in urine ([7]; mean (±SD), up to 216 h): 2.30 % of the dose
levels of radioactivity in expired air ([7]; samples up to 48 h): negligible
Ratio of geometric LS means, AUC(0–∞), evacetrapib + ketoconazole versus evacetrapib (90% CI) [8]: 2.37
Ratio of geometric LS means, Cmax, evacetrapib + ketoconazole versus evacetrapib (90% CI) [8]: 1.94
Ratio of geometric LS means, AUC(0–∞), evacetrapib + ketoconazole versus evacetrapib (90% CI) ([8]; listed as Evacetrapib): 2.37 (1.77, 3.18)
Ratio of geometric LS means, Cmax, evacetrapib + ketoconazole versus evacetrapib (90% CI) ([8]; listed as Evacetrapib): 1.94 (1.39, 2.72)
AUC(0-inf) [8, 11]: 5260 ng·h/mL
Cmax [8, 11]: 332 ng/mL
Tmax [8, 11]: 3 h
Vd/F [8, 11]: 861 L
Tmax [8, 12]: 3 h
Vd/F [8, 12]: 592 L
half-life [8, 12]: 63.2 h
TEAEs considered mild ([8]; evacetrapib alone or in combination with ketoconazole): 16
TEAEs reported ([8]; evacetrapib alone or in combination with ketoconazole, reported by 5 subjects): 18
CL/F ([8]; evacetrapib alone): 19.0 (51) L/h
CL/F ([8]; with 400 mg ketoconazole): 8.24 (57) L/h
difference in median tmax between treatments ([8]; with versus without ketoconazole): no difference
Average (%) of total radioactivity attributed to evacetrapib ([9]; based on AUC(0–36), plasma): 66%
Average (%) of total radioactivity attributed to evacetrapib ([9]; based on AUC(0–∞), plasma): 52%
Average (%) of total radioactivity attributed to evacetrapib ([9]; based on Cmax, plasma): 82%
% AUC(tlast–∞) ([9]; blood total radioactivity, N = 4): 21 (18–24) ^2%
association of evacetrapib-related material with red blood cells ([9]; from blood-to-plasma radioactivity ratios and hematocrit): negligible
AUC(0-t) [9, 13]: 6250 ng·h/mL
Cmax [9, 13]: 777 ng/mL
Vd/F [9, 13]: 564 L
half-life [9, 13]: 32.3 h
AUC(0-inf) ([9]; male, human, plasma, po, 100 mg): 8250 ng·h/mL
CL/F ([9]; plasma evacetrapib, geometric mean (CV)): 12.1 (20) L/h
% AUC(tlast–∞) ([9]; plasma evacetrapib): 1 (0–4) %
% AUC(tlast–∞) ([9]; plasma total radioactivity): 19 (13–26) %
treatment-emergent adverse events (TEAEs) reported ([9]; reported by 2 of 5 subjects, single 100-mg dose): 5
AEs related to evacetrapib as judged by the investigator ([9]; single 100-mg dose): Three
severity of all AEs ([9]; single 100-mg dose): mild
CLint (rCYP2C8): 0.712 μL × min^−1 × pmol CYP^−1
−kdep (rCYP2C8): 0.000707 s⁻¹
microsomal CLint (CYP2C8 (rCYP2C8)): 19.9 µL/min/mg
Ratio of geometric LS means, AUC(0–τ), evacetrapib + gemfibrozil versus evacetrapib (90% CI) [10]: 0.996
Ratio of geometric LS means, Cmax, evacetrapib + gemfibrozil versus evacetrapib (90% CI) [10]: 1.02
Ratio of geometric LS means, AUC(0–τ), evacetrapib + gemfibrozil versus evacetrapib (90% CI) ([10]; listed as Evacetrapib): 0.996 (0.922, 1.08)
Ratio of geometric LS means, Cmax, evacetrapib + gemfibrozil versus evacetrapib (90% CI) ([10]; listed as Evacetrapib): 1.02 (0.933, 1.11)
AEs considered to be related to the study drug ([10]; 5 of 24 subjects who received evacetrapib alone and/or with gemfibrozil): 10
Tmax ([10]; both, human, plasma, oral): 3 h
AUC [10, 14]: 11300 ng·h/mL
Cmax [10, 14]: 1270 ng/mL
Tmax [10, 14]: 4 h
severity of all AEs ([10]; human, in vivo): mild
AEs reported ([10]; whole study, reported by 12 subjects): 28
difference in median tmax between treatments ([10]; with versus without gemfibrozil): no significant difference

CC(=O)N1CCN(c2ccc(OCC3COC(Cn4ccnc4)(c4ccc(Cl)cc4Cl)O3)cc2)CC1 (stereo not shown) [ketoconazole, reference compound]
TEAEs considered moderate ([8]; reported by subjects who received ketoconazole alone): 2
